Test results as given in ChEMBL document CHEMBL1146087, “1,4-Benzodiazepines as inhibitors of respiratory syncytial virus” (J Med Chem, 2006).
pIC50: −log10 of the molar value.

Experiments:
[1] = Volume of distribution in Sprague-Dawley rat at 2 mg/kg, iv; assay type: ADME, organism-based; set-up: dose 2 mg/kg, route intravenous; conditions: in vivo, read-out: Vdss
[2] = Oral bioavailability in Sprague-Dawley rat at 2 mg/kg, po; assay type: ADME, organism-based; conditions: in vivo
[3] = Tmax in Sprague-Dawley rat at 2 mg/kg, iv; assay type: ADME, organism-based; set-up: dose 2 mg/kg, route intravenous; conditions: in vivo
[4] = system: Respiratory syncytial virus; test: Antiviral activity against RSV B in Hep2 cells by plaque assay; assay type: functional, organism-based; conditions: human respiratory syncytial virus, HEp-2
[5] = system: Respiratory syncytial virus; test: Antiviral activity against RSV RSS in Hep2 cells by ELISA; assay type: functional, organism-based; conditions: human respiratory syncytial virus, HEp-2
[6] = system: Respiratory syncytial virus; test: Antiviral activity against RSV B in Hep2 cells by ELISA; assay type: functional, organism-based; conditions: human respiratory syncytial virus, HEp-2
[7] = Cmax in Sprague-Dawley rat at 2 mg/kg, po; assay type: ADME, organism-based; set-up: dose 2 mg/kg, route oral; conditions: in vivo
Rattus norvegicus [8] = test: Volume of distribution in Sprague-Dawley rat at 25 mg/kg, po; assay type: ADME, organism-based; set-up: dose 25 mg/kg, route oral; conditions: in vivo
[9] = Apparent oral clearance in Sprague-Dawley rat at 25 mg/kg, po; assay type: ADME, organism-based; set-up: dose 25 mg/kg, route oral; conditions: in vivo
[10] = Half life in Sprague-Dawley rat at 25 mg/kg, po; assay type: ADME, organism-based; set-up: dose 25 mg/kg, route oral; conditions: in vivo
[11] = Tmax in Sprague-Dawley rat at 2 mg/kg, po; assay type: ADME, organism-based; set-up: dose 2 mg/kg, route oral; conditions: in vivo
[12] = system: Respiratory syncytial virus; test: Antiviral activity against RSV Long in Hep2 cells by plaque assay; assay type: functional, organism-based; conditions: human respiratory syncytial virus, HEp-2
[13] = Apparent oral clearance in Sprague-Dawley rat at 2 mg/kg, po; assay type: ADME, organism-based; set-up: dose 2 mg/kg, route oral; conditions: in vivo
[14] = system: Respiratory syncytial virus; test: Antiviral activity against RSV RSS in Hep2 cells by plaque assay; assay type: functional, organism-based; conditions: human respiratory syncytial virus, HEp-2
Rattus norvegicus [15] = test: Volume of distribution in Sprague-Dawley rat at 2 mg/kg, po; assay type: ADME, organism-based; set-up: dose 2 mg/kg, route oral; conditions: in vivo
[16] = Half life in Sprague-Dawley rat at 2 mg/kg, po; assay type: ADME, organism-based; set-up: dose 2 mg/kg, route oral; conditions: in vivo
[17] = Cmax in Sprague-Dawley rat at 25 mg/kg, po; assay type: ADME, organism-based; set-up: dose 25 mg/kg, route oral; conditions: in vivo
[18] = system: Respiratory syncytial virus; test: Antiviral activity against RSV RSS in Hep2 cells by whole cell XTT assay; assay type: functional, organism-based; conditions: human respiratory syncytial virus, HEp-2
In short: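 Primary whole-cell assay with XTT read-out of infected cells. Parallel cultures without virus were run to measure compound cytotoxicity. IC50 values were derived.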

[19] = Cmax in Sprague-Dawley rat at 2 mg/kg, iv; assay type: ADME, organism-based; set-up: dose 2 mg/kg, route intravenous; conditions: in vivo
HEp-2 = test: Cytotoxicity against Hep2 cell at 50 uM; assay type: functional, cell-based; conditions: Homo sapiens
In short: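 Run alongside the whole-cell antiviral XTT assay, without virus, to measure compound toxicity to the cells. The read-out is XTT.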

[20] = Half life in Sprague-Dawley rat at 2 mg/kg, iv; assay type: ADME, organism-based; set-up: dose 2 mg/kg, route intravenous; conditions: in vivo
[21] = Tmax in Sprague-Dawley rat at 25 mg/kg, po; assay type: ADME, organism-based; set-up: dose 25 mg/kg, route oral; conditions: in vivo
[22] = Clearance in Sprague-Dawley rat at 2 mg/kg, iv; assay type: ADME, organism-based; set-up: dose 2 mg/kg, route intravenous; conditions: in vivo
[23] = system: Respiratory syncytial virus; test: Antiviral activity against RSV Long in Hep2 cells by ELISA; assay type: functional, organism-based; conditions: human respiratory syncytial virus, HEp-2

Work on `CC(=O)NC1N=C(c2ccccc2)c2ccccc2NC1=O` (centres undefined) yielded a Vd [1] of 2.2 L/kg, a bioavailability [2] of 77% and a Tmax [3] of 4.8 min. The pIC50 [4] was 5.44, the pIC50 [5] was 5.03 and the pIC50 [6] was 4.75. For the same compound, the Cmax [7] was 616 ng/mL, the Vdss (Rattus norvegicus [8]) was 2.7 L/kg and the CL/F [9] was 7.3 mL/min/kg. It also gave a half-life [10] of 4.4 h, a Tmax [11] of 2.6 h and a pIC50 [12] of 5.14. For the same compound, the CL/F [13] was 4.9 mL/min/kg, the pIC50 [14] was 5.15 and the Vdss (Rattus norvegicus [15]) was 4.2 L/kg. For the same compound, the half-life [16] was 5.9 h, the Cmax [17] was 7930 ng/mL and the pIC50 [18] was 5.07. For the same compound, the Cmax [19] was 2400 ng/mL, the Activity (HEp-2) was “Not toxic” and the half-life [20] was 5 h. The Tmax [21] was 1.5 h, the clearance [22] was 5.3 mL/min/kg and the pIC50 [23] was 4.75.
